# Data: ChEMBL document CHEMBL4411273, “Polycyclic maleimide-based derivatives as first dual modulators of neuronal calcium channels and GSK-3β for Alzheimer's disease treatment” (Eur J Med Chem, 2019)
# pEC50, pIC50: −log10 of the molar value.
# Experiments:
# [1] = Cytotoxicity against human SH-SY5Y cells assessed as cell viability at 30 uM after 48 hrs by MTT assay relative to control; type: cell-based; conditions: read-out: Activity
# Procedure, shortened: (§1)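 SH-SY5Y cells seeded at 70 000 cells/well, exposed before confluence to compounds in MEM/F12 with 10% FBS for 24 h, then fresh medium with 1% FBS plus compounds for a further 24 h. MTT 1.2 mM for 2 h in dark; formazan dissolved in DMSO, absorbance at 540 nm. Viability expressed as percent of vehicle (DMSO)-treated cells; three independent experiments, mean ± SEM.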
# Ileum [2] = test: Inhibition of calcium-induced contraction in K+-depolarized guinea pig ileum at 10^-6 M relative to control; type: tissue-based; conditions: Cavia porcellus
# Procedure, shortened: (§2)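 Isolated guinea-pig aortic strips and ileum longitudinal smooth muscle, depolarized with 80 mM K+. Calcium-induced contraction measured with cumulative compound addition. Percent inhibition relative to control. IC50 from log concentration–response curves by Probit analysis, n = 6–7; not calculated when maximum effect was <50%.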
# [3] = target: Voltage-gated calcium channel; test: Inhibition of K+-induced voltage gated calcium channel opening in human SH-SY5Y cells assessed as decrease in Ca2+ level after 10 mins by Fluo-4 dye-based fluorescence assay; type: cell-based
# Procedure, shortened: (§3)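 Confluent SH-SY5Y cells (36–72 h after seeding) loaded with Fluo-4, washed with Krebs-HEPES, then incubated 10 min with compound or DMSO. Depolarized by injecting KCl to 70 mM and fluorescence followed for 2 min. Fmax taken after 5% Triton X lysis, Fmin after MnCl2. Ca2+ rise expressed against K+-induced rise without compound; blind testing, at least three independent experiments in triplicate, mean ± SEM. IC50 obtained by sigmoidal regression.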
# Aorta [4] = test: Inhibition of calcium-induced contraction in K+-depolarized guinea pig aortic strips at 5 x 10^-5 M relative to control; type: tissue-based; conditions: Cavia porcellus; procedure, shortened: as §2
# Ileum [5] = test: Inhibition of calcium-induced contraction in K+-depolarized guinea pig ileum; type: tissue-based; conditions: Cavia porcellus
# [6] = system: Voltage-gated calcium channel; test: Inhibition of K+-induced voltage gated calcium channel opening in human SH-SY5Y cells assessed as decrease in Ca2+ level at 10 uM after 10 mins by Fluo-4 dye-based fluorescence assay relative to control; type: cell-based; procedure, shortened: as §3
# Right cardiac atrium [7] = test: Negative inotropic activity in guinea pig spontaneously beating spontaneously beating right atrium assessed as decrease in developed tension; type: ADME, tissue-based; conditions: Cavia porcellus
# Procedure, shortened: (§4)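 Isolated spontaneously beating guinea-pig right atrium. Cumulative compound addition from 0.1 to 100 µM. Percent decrease in atrial rate, and in developed tension (n = 7–8), versus control. EC50 from log concentration–response curves by Probit analysis; not calculated when maximum effect was <50%.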
# [8] = target: Glycogen synthase kinase-3 beta (Homo sapiens) (UniProt P49841); test: Inhibition of GSK3beta (unknown origin) assessed as residual activity at 50 uM pre-incubated for 30 mins followed by ULight-GS (Ser641/pSer657) peptide substrate addition and measured after 1 hr by TR-FRET assay relative to control
# Glycogen synthase kinase-3 beta (Homo sapiens), sequence (P49841 whole entry, looked up): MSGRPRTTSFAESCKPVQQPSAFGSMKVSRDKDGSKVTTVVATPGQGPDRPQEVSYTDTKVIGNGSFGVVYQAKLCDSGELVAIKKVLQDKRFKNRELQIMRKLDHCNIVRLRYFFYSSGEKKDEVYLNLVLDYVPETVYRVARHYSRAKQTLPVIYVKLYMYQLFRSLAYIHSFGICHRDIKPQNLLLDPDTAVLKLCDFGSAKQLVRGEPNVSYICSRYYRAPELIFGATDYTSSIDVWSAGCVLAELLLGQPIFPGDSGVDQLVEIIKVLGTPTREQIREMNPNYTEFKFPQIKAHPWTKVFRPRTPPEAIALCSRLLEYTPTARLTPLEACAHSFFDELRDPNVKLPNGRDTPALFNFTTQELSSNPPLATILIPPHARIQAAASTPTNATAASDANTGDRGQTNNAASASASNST
# Procedure, shortened: (§5)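 TR-FRET (LANCE Ultra) kinase assay at 22 °C in 50 mM HEPES pH 7.5, 1 mM EGTA, 10 mM MgCl2, 2 mM DTT, 0.01% Tween-20, 3% DMSO. GSK-3β (0.5 nM final) preincubated 30 min with compound; ATP 10 µM and ULight-GS peptide 50 nM (final) added for 1 h. Stopped with 24 mM EDTA plus 2 nM Eu-anti-phospho-GS antibody, 1 h. Read at ex 320 nm, em 615/665 nm. Residual activity relative to DMSO; three separate experiments, mean ± SD.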
# Right cardiac atrium [9] = test: Negative inotropic activity in guinea pig spontaneously beating right atrium assessed as decrease in developed tension at 5 x 10^-5 M; type: ADME, tissue-based, Cavia porcellus; set-up: scale not given: the % may be the effect or the level left; conditions: 50 µM; procedure, shortened: as §4
# [10] = Cytotoxicity against human SH-SY5Y cells assessed as cell viability at 10 uM after 48 hrs by MTT assay relative to control; type: cell-based; conditions: read-out: Activity; procedure, shortened: as §1
# Left cardiac atrium [11] = test: Negative inotropic activity in guinea pig left atrium assessed as decrease in developed tension; type: ADME, tissue-based; conditions: Cavia porcellus
# Left cardiac atrium [12] = test: Negative inotropic activity in guinea pig left atrium assessed as decrease in developed tension at 5 x 10^-5 M relative to control; type: ADME, tissue-based, Cavia porcellus; set-up: scale not given: the % may be the effect or the level left; conditions: 50 µM
# Procedure, shortened: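 Isolated guinea-pig left atrium driven at 1 Hz. Cumulative compound concentrations from 0.1 to 100 µM. Percent decrease in developed tension versus control, n = 5–6. EC50 from log concentration–response curves by Probit analysis, n = 6–7; not calculated when maximum effect was <50%.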
# Right cardiac atrium [13] = test: Negative chronotropic activity in guinea pig spontaneously beating right atrium assessed as decrease in atrial rate at 10^-5 M; type: ADME, tissue-based, Cavia porcellus; set-up: scale not given: the % may be the effect or the level left; conditions: 10 µM; procedure, shortened: as §4
# Ileum [14] = test: Inhibition of calcium-induced contraction in K+-depolarized guinea pig ileum at 5 x 10^-5 M relative to control; type: tissue-based; conditions: Cavia porcellus; procedure, shortened: as §2
# [15] = system: Left cardiac atrium (Cavia porcellus); test: Negative inotropic activity in guinea pig left atrium driven at 1 Hz assessed as decrease in developed tension at 10^-5 M; set-up: scale not given: the % may be the effect or the level left; conditions: 10 µM
# Left cardiac atrium [16] = test: Negative inotropic activity in guinea pig left atrium assessed as decrease in developed tension at 10^-5 M relative to control; set-up: scale not given: the % may be the effect or the level left; conditions: 10 µM
# [17] = target: Glycogen synthase kinase-3 beta (Homo sapiens) (UniProt P49841); test: Inhibition of GSK3beta (unknown origin) assessed as residual activity at 3.12 uM pre-incubated for 30 mins followed by ULight-GS (Ser641/pSer657) peptide substrate addition and measured after 1 hr by TR-FRET assay relative to control; procedure, shortened: as §5
# Ileum [18] = test: Inhibition of calcium-induced contraction in K+-depolarized guinea pig ileum at […] relative to control; conditions: Cavia porcellus, read-out: INH
# Aorta [19] = test: Inhibition of calcium-induced contraction in K+-depolarized guinea pig aortic strips at 10^-6 M relative to control; conditions: Cavia porcellus, read-out: INH
# Right cardiac atrium [20] = test: Negative chronotropic activity in guinea pig spontaneously beating right atrium assessed as decrease in atrial rate at 10^-7 M; type: ADME, tissue-based, Cavia porcellus; set-up: scale not given: the % may be the effect or the level left; conditions: 0.1 µM
# Right cardiac atrium [21] = test: Negative chronotropic activity in guinea pig spontaneously beating right atrium assessed as decrease in atrial rate at 5 x 10^-5 M; type: ADME, tissue-based, Cavia porcellus; set-up: scale not given: the % may be the effect or the level left; conditions: 50 µM; procedure, shortened: as §4
# Ileum [22] = test: Inhibition of calcium-induced contraction in K+-depolarized guinea pig ileum at 10^-5 M relative to control; type: tissue-based; conditions: Cavia porcellus; procedure, shortened: as §2
# Right cardiac atrium [23] = test: Negative chronotropic activity in guinea pig spontaneously beating right atrium assessed as decrease in atrial rate at 10^-6 M; type: ADME, tissue-based, Cavia porcellus; set-up: scale not given: the % may be the effect or the level left; conditions: 1 µM; procedure, shortened: as §4
SMILES,"viability at 48 h, 30 µM [1]",pIC50 [3],inhibition at 50 µM (Aorta [4]),pEC50 (Ileum [5]),inhibition (INH) [6],pEC50 (Right cardiac atrium [7]),Activity (Right cardiac atrium [9]),"viability at 48 h, 10 µM [10]",pEC50 (Left cardiac atrium [11]),Activity (Left cardiac atrium [12]),Activity (Right cardiac atrium [13]),inhibition at 50 µM (Ileum [14]),Activity [15],Activity (Left cardiac atrium [16]),other results
O=C1NC(=O)C2C1C1(Cl)c3ccccc3C2(Cl)c2ccccc21 (stereo unspecified),92%,4.82,7%,6.31,38%,6.33,97%,95%,6.66,97%,–,–,–,–,inhibition at 1 µM (Ileum [2]): 68%; Activity [8]: 48%
COCCOC(=O)C1=C(C)NC(C)=C(C(=O)OC(C)C)C1c1cccc([N+](=O)[O-])c1 (stereo unspecified) [NIMODIPINE],–,4.85,–,–,25%,–,–,–,–,–,–,–,–,–,–
CCCCCCCNC(=O)C12c3ccccc3C(c3ccccc31)C1C(=O)NC(=O)C12 (stereo unspecified),87%,5.05,6%,5.44,56%,6.29,–,85%,5.72,–,45%,94%,85%,76%,Activity [8]: 10%; Activity [17]: 55%
COC(=O)C1=C(C)NC(C)=C(C(=O)OC)C1c1ccccc1[N+](=O)[O-] [NIFEDIPINE],–,–,–,8.82,–,–,–,–,–,–,–,–,–,–,inhibition at 0.005 µM (Ileum [18]): 70%; Activity (Left cardiac atrium [16]; Left cardiac atrium): 97%; inhibition at 1 µM (Aorta [19]): 82%; Activity (Right cardiac atrium [20]): 85%
Nc1cccc2c1C1c3ccccc3C2C2C(=O)NC(=O)C12 (stereo unspecified),–,–,8%,4.83,11%,5.73,92%,–,5.72,82%,42%,97%,–,–,–
CC(=O)c1ccc2c(c1)C1c3ccccc3C2C2C(=O)NC(=O)C12 (stereo unspecified),–,–,18%,6.11,20%,–,–,–,–,11%,33%,85%,4%,–,–
O=C1NC(=O)C2C1C1c3ccccc3C2(/C=N/Cc2ccccc2)c2ccccc21 (stereo unspecified),–,–,–,4.92,4%,5.54,85%,–,6.07,75%,–,85%,–,–,Activity [8]: 51%; Activity (Right cardiac atrium [21]): 26%
CC(=O)Nc1cccc2c1C1c3ccccc3C2C2C(=O)NC(=O)C12 (stereo unspecified),–,–,6%,–,0%,–,34%,–,6.49,–,–,12%,–,65%,Activity (Right cardiac atrium [21]): 8%
CC(=O)Nc1ccc2c(c1)C1c3ccccc3C2C2C(=O)NC(=O)C12 (stereo unspecified),–,–,10%,5.60,8%,5.66,93%,–,5.44,79%,–,–,–,–,inhibition at 10 µM (Ileum [22]): 67%; Activity (Right cardiac atrium [21]): 37%
O=C1NC(=O)C2C3c4ccccc4C(c4ccc(Cl)cc43)C12 (stereo unspecified),97%,4.82,21%,5.48,39%,5.61,–,91%,6.37,–,47%,–,87%,80%,inhibition at 1 µM (Ileum [2]): 90%
O=C1NC(=O)C2C3c4ccccc4C(c4cccc(Cl)c43)C12 (stereo unspecified),93%,4.96,9%,5.93,37%,5.97,–,92%,6.06,–,37%,–,94%,93%,inhibition at 10 µM (Ileum [22]): 90%
Nc1ccc2c(c1)C1c3ccccc3C2C2C(=O)NC(=O)C12 (stereo unspecified),–,–,–,5.90,6%,5.66,79%,–,5.83,74%,–,–,–,–,inhibition at 10 µM (Ileum [22]): 90%; Activity (Right cardiac atrium [23]): 15%
